# Laboratory results taken from ChEMBL document CHEMBL1649446, “Comparative antipneumococcal activities of sulopenem and other drugs” (2009).
# What was measured:
# Type in all cases: functional
# [1] = system: Streptococcus pneumoniae; test: Antimicrobial activity against Streptococcus pneumoniae isolate 4755 by agar dilution method
# Method in brief: (§1)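 Agar dilution MIC on Mueller-Hinton agar with 5% sheep blood, inocula 10^4 CFU/spot; amoxicillin-clavulanate combined 1:2; S. pneumoniae ATCC 49619 quality control each run.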
# [2] = system: Streptococcus pneumoniae; test: Antimicrobial activity against Streptococcus pneumoniae 11 by time-kill analysis
# Method in brief: (§2)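 Time-kill in cation-adjusted Mueller-Hinton broth with 5% lysed horse blood; inocula 5 × 105 to 5 × 10^6 CFU/ml; drugs at MIC, 2× and 4× MIC; 35°C shaking water bath; viable counts at 0, 3, 6, 12, 24 h. Bactericidal = ≥3 log10 CFU/ml (99.9%) drop from original inoculum; 90%/99%/99.9% killing scored per strain.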
# [3] = system: Streptococcus pneumoniae; test: Antimicrobial activity against Streptococcus pneumoniae isolate 3455 by agar dilution method
# [4] = system: Streptococcus pneumoniae; test: Antimicrobial activity against Streptococcus pneumoniae isolate 3791 by agar dilution method; method in brief: as §1
# [5] = system: Streptococcus pneumoniae; test: Antimicrobial activity against Streptococcus pneumoniae 19A by agar dilution method; method in brief: as §1
# [6] = system: Streptococcus pneumoniae; test: Antimicrobial activity against Streptococcus pneumoniae 5 by time-kill analysis
# Method in brief: as §2, with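 “12 and” for “12,”, “if” for “=”, “reduction” for “drop”, “90% and 99%” for “90%/99%/99.9%”, “also scored.” for “scored per strain.”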
# [7] = system: Streptococcus pneumoniae; test: Antimicrobial activity against Streptococcus pneumoniae isolate 2874 by agar dilution method; method in brief: as §1
# [8] = system: Streptococcus pneumoniae; test: Antimicrobial activity against Streptococcus pneumoniae isolate 3260 by agar dilution method
# [9] = system: Streptococcus pneumoniae; test: Antimicrobial activity against Streptococcus pneumoniae isolate 3481 by agar dilution method; method in brief: as §1
# [10] = system: Streptococcus pneumoniae; test: Antimicrobial activity against Streptococcus pneumoniae isolate 2617 by agar dilution method; method in brief: as §1
# [11] = system: Streptococcus pneumoniae; test: Antimicrobial activity against Streptococcus pneumoniae 7 by time-kill analysis; method in brief: as §2
# [12] = system: Streptococcus pneumoniae; test: Antimicrobial activity against Streptococcus pneumoniae isolate 3263 by agar dilution method
# [13] = system: Streptococcus pneumoniae; test: Antimicrobial activity against Streptococcus pneumoniae isolate 3412 by agar dilution method; method in brief: as §1
# [14] = system: Streptococcus pneumoniae; test: Antimicrobial activity against Streptococcus pneumoniae 10 by time-kill analysis; method in brief: as §2
# [15] = system: Streptococcus pneumoniae; test: Antimicrobial activity against Streptococcus pneumoniae 4 by time-kill analysis; method in brief: as §2
# [16] = system: Streptococcus pneumoniae; test: Antimicrobial activity against Streptococcus pneumoniae 9 by time-kill analysis
# Method in brief: as §2, with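 “12 and” for “12,”, “if” for “=”, “reduction” for “drop”, “90% and 99%” for “90%/99%/99.9%”, “also scored.” for “scored per strain.”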
# [17] = system: Streptococcus pneumoniae; test: Antimicrobial activity against Streptococcus pneumoniae isolate 3681 by agar dilution method; method in brief: as §1
# [18] = system: Streptococcus pneumoniae; test: Antimicrobial activity against Streptococcus pneumoniae isolate 3587 by agar dilution method
# [19] = system: Streptococcus pneumoniae; test: Antimicrobial activity against Streptococcus pneumoniae isolate 1397 by agar dilution method; method in brief: as §1
# [20] = system: Streptococcus pneumoniae; test: Antimicrobial activity against penicillin-intermediate Streptococcus pneumoniae by agar dilution method
# [21] = system: Streptococcus pneumoniae; test: Antimicrobial activity against Streptococcus pneumoniae isolate 1394 by agar dilution method
# [22] = system: Streptococcus pneumoniae; test: Antimicrobial activity against Streptococcus pneumoniae isolate 3458 by agar dilution method
# [23] = system: Streptococcus pneumoniae; test: Antimicrobial activity against Streptococcus pneumoniae isolate 1564 by agar dilution method
# [24] = system: Streptococcus pneumoniae; test: Antimicrobial activity against Streptococcus pneumoniae 8 by time-kill analysis; method in brief: as §2
# [25] = system: Streptococcus pneumoniae; test: Antimicrobial activity against Streptococcus pneumoniae isolate 24 by agar dilution method
# [26] = system: Streptococcus pneumoniae; test: Antimicrobial activity against Streptococcus pneumoniae isolate 3282 by agar dilution method
# [27] = system: Streptococcus pneumoniae; test: Antimicrobial activity against Streptococcus pneumoniae isolate 1424 by agar dilution method; method in brief: as §1
# [28] = system: Streptococcus pneumoniae; test: Antimicrobial activity against Streptococcus pneumoniae 6 by time-kill analysis; method in brief: as §2
# [29] = system: Streptococcus pneumoniae; test: Antimicrobial activity against Streptococcus pneumoniae isolate 3275 by agar dilution method; method in brief: as §1
# [30] = system: Streptococcus pneumoniae; test: Antimicrobial activity against penicillin-resistant Streptococcus pneumoniae by agar dilution method; method in brief: as §1
# [31] = system: Streptococcus pneumoniae; test: Antimicrobial activity against Streptococcus pneumoniae isolate 2686 by agar dilution method; method in brief: as §1
# [32] = system: Streptococcus pneumoniae; test: Antimicrobial activity against Streptococcus pneumoniae 2 by time-kill analysis; method in brief: as §2
# [33] = system: Streptococcus pneumoniae; test: Antimicrobial activity against Streptococcus pneumoniae isolate 1384 by agar dilution method; method in brief: as §1
# [34] = system: Streptococcus pneumoniae; test: Antimicrobial activity against Streptococcus pneumoniae isolate 37 by agar dilution method; method in brief: as §1
# [35] = system: Streptococcus pneumoniae; test: Antimicrobial activity against Streptococcus pneumoniae isolate 33 by agar dilution method; method in brief: as §1
# [36] = system: Streptococcus pneumoniae; test: Antimicrobial activity against Streptococcus pneumoniae isolate 1146 by agar dilution method; method in brief: as §1
# [37] = system: Streptococcus pneumoniae; test: Antimicrobial activity against Streptococcus pneumoniae isolate 1147 by agar dilution method; method in brief: as §1
# [38] = system: Streptococcus pneumoniae; test: Antimicrobial activity against Streptococcus pneumoniae 12 by time-kill analysis; method in brief: as §2
# [39] = system: Streptococcus pneumoniae; test: Antimicrobial activity against Streptococcus pneumoniae 1 by time-kill analysis
# Method in brief: as §2, with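 “12 and” for “12,”, “if” for “=”, “reduction” for “drop”, “90% and 99%” for “90%/99%/99.9%”, “also scored.” for “scored per strain.”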
# [40] = system: Streptococcus pneumoniae; test: Antimicrobial activity against Streptococcus pneumoniae isolate 4747 by agar dilution method; method in brief: as §1
# [41] = system: Streptococcus pneumoniae; test: Antimicrobial activity against penicillin-susceptible Streptococcus pneumoniae by agar dilution method
# [42] = system: Streptococcus pneumoniae; test: Antimicrobial activity against Streptococcus pneumoniae isolate 1055 by agar dilution method
# [43] = system: Streptococcus pneumoniae; test: Antimicrobial activity against Streptococcus pneumoniae isolate 2880 by agar dilution method; method in brief: as §1
# [44] = system: Streptococcus pneumoniae; test: Antimicrobial activity against Streptococcus pneumoniae isolate 2688 by agar dilution method; method in brief: as §1
# [45] = system: Streptococcus pneumoniae; test: Antimicrobial activity against Streptococcus pneumoniae isolate 3374 by agar dilution method; method in brief: as §1
# [46] = system: Streptococcus pneumoniae; test: Antimicrobial activity against Streptococcus pneumoniae isolate 3346 by agar dilution method
# [47] = system: Streptococcus pneumoniae; test: Antimicrobial activity against Streptococcus pneumoniae 3 by time-kill analysis; method in brief: as §2
structure (smiles),measurement,setting,value
COc1c(N2CCNC(C)C2)c(F)cc2c(=O)c(C(=O)O)cn(C3CC3)c12 (centres undefined) [GATIFLOXACIN],MIC,[1],0.25 µg/mL
same,MIC,[2],0.5 µg/mL
same,MIC,[3],0.5 µg/mL
same,MIC,[4],0.5 µg/mL
same,MIC50,[5],0.5 µg/mL
same,MIC90,[5],0.5 µg/mL
same,MIC,[6],0.5 µg/mL
same,MIC,[7],0.5 µg/mL
same,MIC,[8],0.125 µg/mL
same,MIC,[9],0.25 µg/mL
same,MIC,[10],0.5 µg/mL
same,MIC,[11],0.5 µg/mL
same,MIC,[12],0.25 µg/mL
same,MIC,[13],0.25 µg/mL
same,MIC,[14],0.25 µg/mL
same,MIC,[15],4 µg/mL
same,MIC,[16],0.5 µg/mL
same,MIC,[17],0.5 µg/mL
same,MIC,[18],0.25 µg/mL
same,MIC,[19],0.5 µg/mL
same,MIC50,[20],0.25 µg/mL
same,MIC90,[20],0.5 µg/mL
same,MIC,[21],0.5 µg/mL
same,MIC,[22],0.5 µg/mL
same,MIC,[23],0.5 µg/mL
same,MIC,[24],0.25 µg/mL
same,MIC,[25],0.5 µg/mL
same,MIC,[26],0.125 µg/mL
same,MIC,[27],0.25 µg/mL
same,MIC,[28],0.25 µg/mL
same,MIC,[29],0.25 µg/mL
same,MIC50,[30],0.5 µg/mL
same,MIC90,[30],1 µg/mL
same,MIC,[31],0.25 µg/mL
same,MIC,[32],0.25 µg/mL
same,MIC,[33],0.5 µg/mL
same,MIC,[34],0.5 µg/mL
same,MIC,[35],0.5 µg/mL
same,MIC,[36],2 µg/mL
same,MIC,[37],4 µg/mL
same,MIC,[38],0.25 µg/mL
same,MIC,[39],4 µg/mL
same,MIC,[40],0.125 µg/mL
same,MIC50,[41],0.5 µg/mL
same,MIC90,[41],4 µg/mL
same,MIC,[42],16 µg/mL
same,MIC,[43],0.25 µg/mL
same,MIC,[44],0.5 µg/mL
same,MIC,[45],0.25 µg/mL
same,MIC,[46],0.125 µg/mL
same,MIC,[47],0.25 µg/mL
C[C@H]1COc2c(N3CCN(C)CC3)c(F)cc3c(=O)c(C(=O)O)cn1c23.C[C@H]1COc2c(N3CCN(C)CC3)c(F)cc3c(=O)c(C(=O)O)cn1c23.O [LEVOFLOXACIN],MIC50,[5],2 µg/mL
same,MIC90,[5],2 µg/mL
same,MIC50,[20],1 µg/mL
same,MIC90,[20],2 µg/mL
same,MIC50,[30],1 µg/mL
same,MIC90,[30],4 µg/mL
same,MIC50,[41],1 µg/mL
same,MIC90,[41],16 µg/mL
